Fibroblast inh: blocks proliferation of human lung fibroblasts | AID 719 | LL 47 human lung fibroblast viability, ATP luminescence; stronger effect = lower value | 1.1% of 85,000 active | viability, % at 10 µM;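 active = viability at or below 50% in the single dose screen; inactive = viability above 50%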;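 note: compound exposure lasted 72 h before the ATP readout; 100% = median luminescence of untreated cell-only wells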
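Test system: LL 47 human lung fibroblasts; Quantity: 1,150 cells/well; Buffer or medium: IMEM plus 15% FBS; Dosing: tenfold compound dosing solution, DMSO at 0.1%; Timing: overnight cell rest, 72 h compound treatment at 37 °C; Detection: ATP-based CellTiter-Glo luminescent readout; Read-out basis: viability percentage against median untreated-cell control; Controls: cell-only wells, no compound.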
HCT116 bCat-KO: beta-catenin-lacking colon tumor cell growth suppression; HCT116 beta-catenin knockout viability, CellTiter-Glo, 60 h; stronger effect = lower value; 1.5% of 140,000 active; viability, % at 10 µM;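 active = viability at or under a set limit, the compound median less 4 SD, cut at about 6% in these data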;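 note: 0% = Hyamine 1622 control at 20 µM and 100% = untreated cell control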
HCT116 PTEN-null: PTEN-deleted cell growth suppression. HCT116 PTEN-null viability, CellTiter-Glo, 60 h; stronger effect = lower value. viability, % at 10 µM. 1.2% of 140,000 active;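 active = viability at or below a set limit, 4 SD under the median of all tested compounds, cut at about 3.7% in these data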;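 note: PTEN knockout HCT116 line with beta catenin targeted HCT116 as companion control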
HUVEC inhibit: inhibitors of human endothelial cell proliferation | HUVEC proliferation, CellTiter-Glo luminescence, 72 h; stronger effect = lower value | 1.1% of 86,000 active | viability, % at 10 µM (by protocol);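 active = viability at or below 30%; inactive = viability above 30%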;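 note: 100% = median luminescence of DMSO-only cell control wells on each plate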
H69AR inhibit: blocks growth of human H69AR lung tumor cells; viability, % at 10 µM; H69AR lung tumor viability, ATP luminescence, 72 h; stronger effect = lower value; AID 598; 6% of 85,000 active;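 active = viability at or below 40%; inactive = viability above 40%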;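 note: multidrug resistant small cell line overexpressing MRP-1 efflux transporter; 100% = mean luminescence of untreated control wells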
The depositor's hits bear a star. Many of the other results were omitted from the sample, so hits are more common in it than they were.

What do the screens show for `CNC(=O)COC(=O)/C=C/c1c(C)nn(-c2ccccc2)c1C`?
HCT116 bCat-KO: 77; HCT116 PTEN-null: 91

How did O=C(CSc1nnc(-c2cccs2)n1-c1ccccc1)Nc1ccccc1 do in these assays?
Fibroblast inh: 41*; HCT116 bCat-KO: 56; HCT116 PTEN-null: 49; HUVEC inhibit: 80; H69AR inhibit: 64

How did O=C(c1ccc2c(c1)OCO2)N(Cc1ccco1)C1(C(=O)NC2CCCCC2)CCCCC1 do in these assays?
HCT116 bCat-KO: 36; HCT116 PTEN-null: 32

Results for CN1CCN(c2ccccc2NC(=O)COc2ccccc2)CC1 ?
Fibroblast inh: 93; HCT116 bCat-KO: 100; HCT116 PTEN-null: 87; HUVEC inhibit: 88; H69AR inhibit: 68

What do the screens show for `CCc1nnc(NC(=O)CSc2nnc3c(C)cc4c(C)ccc(C)c4n23)s1`?
HCT116 bCat-KO: 27; HCT116 PTEN-null: 30

What do the screens show for `COc1ccccc1C(=O)/C=C/c1ccc(N2CCCCC2)c([N+](=O)[O-])c1`?
HCT116 bCat-KO: 1.5*; HCT116 PTEN-null: 1.4*

What do the screens show for `CCCCNS(=O)(=O)c1ccc(NC(=O)c2c(-c3ccccc3Cl)noc2C)cc1`?
Fibroblast inh: 71; HCT116 bCat-KO: 14; HCT116 PTEN-null: 15; HUVEC inhibit: 69; H69AR inhibit: 33*

What do the screens show for `O=c1[nH][nH]c(-c2ccccc2O)c1C(C[N+](=O)[O-])c1cccc(Cl)c1` (stereo unspecified)?
HCT116 bCat-KO: 5.9*; HCT116 PTEN-null: 8

How did CCc1cc(C(=O)c2ccc(C)cc2)c(NC(=O)CCl)s1 do in these assays?
HCT116 bCat-KO: 52; HCT116 PTEN-null: 49

What do the screens show for `COC(=O)c1ccc(N2CCCCC2)c(NS(=O)(=O)c2ccc(C)cc2)c1`?
Fibroblast inh: 101; HCT116 bCat-KO: 35; HCT116 PTEN-null: 53; HUVEC inhibit: 90; H69AR inhibit: 77

How did CC(=O)[C@@]1(O)CC[C@H]2[C@@H]3CCC4=CC(=O)CC[C@]4(C)[C@H]3[C@@H](O)C[C@@]21C do in these assays?
Fibroblast inh: 94; HCT116 bCat-KO: 88; HCT116 PTEN-null: 97; HUVEC inhibit: 97; H69AR inhibit: 92

What do the screens show for `CCCC/C(O)=C1\C(=O)CC(C)(C)CC1=Nc1ccccc1OC`?
Fibroblast inh: 93; HCT116 bCat-KO: 82; HCT116 PTEN-null: 81; HUVEC inhibit: 107; H69AR inhibit: 33*

Results for Fc1ccc(/C=C2\CCCC3=C2Nc2ncnn2C3c2ccc(F)cc2)cc1 (stereo unspecified) ?
Fibroblast inh: 56; HCT116 bCat-KO: 2.0*; HCT116 PTEN-null: 1.8*; HUVEC inhibit: 37; H69AR inhibit: 22*

How did Cc1cc(C)n(Cc2ccc(NC(=O)c3nn(C)cc3[N+](=O)[O-])cc2)n1 do in these assays?
HCT116 bCat-KO: 5.3*; HCT116 PTEN-null: 1.8*

How did O=C(COc1ccccc1)NCc1nnc2c3ccccc3c(-c3ccccc3)nn12 do in these assays?
HCT116 bCat-KO: 92; HCT116 PTEN-null: 85

Results for O=C(Oc1ccc(Cl)c2cccnc12)N1CCOCC1 ?
HCT116 bCat-KO: 88; HCT116 PTEN-null: 83

Results for Cc1ccc(CNC(=O)c2oc3ccc(S(=O)(=O)N4CCOCC4)cc3c2C)cc1 ?
Fibroblast inh: 97; HCT116 bCat-KO: 81; HCT116 PTEN-null: 74; HUVEC inhibit: 85; H69AR inhibit: 31*

What do the screens show for `Cc1ccc(NC(=O)CC(O)(C(F)(F)F)C(F)(F)F)cc1`?
Fibroblast inh: 96; HCT116 bCat-KO: 100; HCT116 PTEN-null: 90; HUVEC inhibit: 110; H69AR inhibit: 22*

Results for CS(=O)(=O)N(Cc1ccccc1)c1ccc(C(=O)NC2CCCCC2O)cc1 (stereo unspecified) ?
Fibroblast inh: 98; HCT116 bCat-KO: 95; HCT116 PTEN-null: 93; HUVEC inhibit: 99; H69AR inhibit: 101

Results for O=C(CSc1ccc(-c2ccc(F)cc2)nn1)N1CCN(c2ccccc2)CC1 ?
HCT116 bCat-KO: 88; HCT116 PTEN-null: 86

What do the screens show for `COCCN1CSC(=S)N(Cc2ccco2)C1`?
Fibroblast inh: 82; HCT116 bCat-KO: 25; HCT116 PTEN-null: 41; HUVEC inhibit: 70; H69AR inhibit: 0.8*

Results for COc1ccc(Cc2nnc3n2N=C(c2cc4ccccc4o2)CS3)cc1OC ?
Fibroblast inh: 94; HUVEC inhibit: 82; H69AR inhibit: 35*

Results for COc1ccccc1N1C(=O)N(C(C)=O)C2C1Nc1ccccc1N2C (stereo unspecified) ?
Fibroblast inh: 90; HCT116 bCat-KO: 83; HCT116 PTEN-null: 93; HUVEC inhibit: 26*; H69AR inhibit: 31*

Results for FC(F)(F)c1nnc2c(Sc3ccc(Cl)cc3)nc3ccccc3n12 ?
HCT116 bCat-KO: 2.8*; HCT116 PTEN-null: 6

What do the screens show for `Cc1ccc(S(=O)(=O)NCCc2nnc3ccc(SCC(=O)Nc4nc(C)cs4)nn23)cc1`?
HCT116 bCat-KO: 95; HCT116 PTEN-null: 111

How did COc1ccc(C(C)(C)C)cc1NC(=S)NCCN1CCOCC1 do in these assays?
HCT116 bCat-KO: 93; HCT116 PTEN-null: 90

What do the screens show for `CCOC(=O)c1ccc(NC(=O)CSc2nc(NC(=O)c3ccccc3)c3c(C)c(C)oc3n2)cc1`?
Fibroblast inh: 97; HCT116 bCat-KO: 81; HCT116 PTEN-null: 66; HUVEC inhibit: 93; H69AR inhibit: 22*

What do the screens show for `N#CC1=C(N)NC(SCc2ccc(Cl)cc2)=C(C#N)C12CCCCC2`?
Fibroblast inh: 85; HCT116 bCat-KO: 64; HCT116 PTEN-null: 49; HUVEC inhibit: 45; H69AR inhibit: 13*

What do the screens show for `Cc1c(Cl)ccc2c1NC(=O)[C@]21N[C@@H](Cc2ccccc2)[C@H]2C(=O)N(c3ccc(F)cc3)C(=O)[C@H]21`?
Fibroblast inh: 89; HCT116 bCat-KO: 52; HCT116 PTEN-null: 43; HUVEC inhibit: 67; H69AR inhibit: 19*

What do the screens show for `CCCCCCCn1c(=N)n(CC(=O)c2ccco2)c2ccccc21`?
Fibroblast inh: 65; HCT116 bCat-KO: 4.7*; HCT116 PTEN-null: 2.0*; HUVEC inhibit: 43; H69AR inhibit: 24*

How did CO/N=C(/CS(=O)(=O)c1ccc(C)cc1)c1ccc(OC)cc1 do in these assays?
Fibroblast inh: 99; HCT116 bCat-KO: 77; HCT116 PTEN-null: 83; HUVEC inhibit: 94; H69AR inhibit: 36*

What do the screens show for `CN(C)c1nc(-c2ccccn2)nnc1-c1ccccc1`?
Fibroblast inh: 13*; HCT116 bCat-KO: 13; HCT116 PTEN-null: 14; HUVEC inhibit: 11*; H69AR inhibit: 53

What do the screens show for `COc1ccccc1NC(=O)N(Cc1ccc2c(c1)OCO2)Cc1nc2ccccc2c(=O)[nH]1`?
Fibroblast inh: 74; HCT116 bCat-KO: 97; HCT116 PTEN-null: 109; HUVEC inhibit: 63; H69AR inhibit: 9.4*

Results for CC[C@H](C)NC(=O)c1ccc(Cn2c(=S)[nH]c3c([nH]c4ccc(OC)cc43)c2=O)cc1 ?
HCT116 bCat-KO: 91; HCT116 PTEN-null: 90

High-throughput results: PubChem BioAssay, SRMLSC
